Calls of active or inactive are those of the source. No cut-off for these calls is given here.
What was measured:
Naja naja [1] = assay: Percent inhibition of hyaluronidase from Naja naja naja venom; parameters: concentration or dose not given beside the values; conditions: concentration not given here
[2] = target: T1, Basic phospholipase A2 PLA-A (Trimeresurus flavoviridis, UniProt P59264); assay: In vitro inhibitory concentration against phospholipase A2 of Trimeresurus flavoviridis venom; parameters: species or system Protobothrops flavoviridis
T1 sequence (P59264 whole entry): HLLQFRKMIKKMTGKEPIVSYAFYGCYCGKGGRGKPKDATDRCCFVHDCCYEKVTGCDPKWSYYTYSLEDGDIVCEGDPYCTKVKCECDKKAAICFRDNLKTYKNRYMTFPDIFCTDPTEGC

Naja melanoleuca = assay: Percent inhibition of hyaluronidase from Naja melanoleuca venom; NI = No inhibition
Mus musculus [3] = assay: Edema ratio expressed as weight of edematous leg to 100/weight of normal leg in mice upon injection of 300 uM compound pre-incubated with 1 ug phospholipase A2 of Naja melanoleuca at 37 degree C for 1 h into mice foot pads; assay type: functional
Summary of the method: (§1)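 Each PLA2 enzyme (1 µg) was preincubated with compound (300 µM) at 37 °C for 1 h, then injected into the right hind footpad of mice (22–24 g) in saline. The left footpad received saline as control. After 45 min the mice were killed, and both legs were cut at the ankle and weighed. Edema ratio = edematous leg weight × 100 / normal leg weight. Results given as mean SD (n = 4); Student's t test, P < 0.05.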

[4] = target: Acidic phospholipase A2 EC-I (Echis carinatus, UniProt Q7T3S7); assay: In vitro inhibitory concentration against phospholipase A2 of Echis carinatus venom
Protobothrops elegans [5] = assay: Percent inhibition of hyaluronidase from Trimeresurus elegans venom; parameters: concentration or dose not given beside the values; conditions: concentration not given here
Basic phospholipase A2 1 = target: T2, Basic phospholipase A2 1 (Naja melanoleuca, UniProt P00599); assay: In vitro inhibitory concentration against phospholipase A2 of Naja melanoleuca venom
T2 sequence (P00599 whole entry): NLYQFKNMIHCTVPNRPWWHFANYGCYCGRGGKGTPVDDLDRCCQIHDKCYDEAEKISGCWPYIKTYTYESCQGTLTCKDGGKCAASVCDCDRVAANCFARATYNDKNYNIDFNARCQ

[6] = In vitro Inhibitory concentration against phospholipase A2 activity of synovial fluid; parameters: species or system Homo sapiens
Daboia russelii russelii [7] = assay: Percent inhibition of hyaluronidase from Vipera russelli russelli venom; parameters: concentration or dose not given beside the values; conditions: concentration not given here
Mus musculus [8] = assay: Edema ratio expressed as weight of edematous leg to 100/weight of normal leg in mice upon injection of 300 uM compound preincubated with 1 ug phospholipase A2 of Trimeresurus flavoviridis at 37 C for 1 hr into the mice foot pads; assay type: functional; summary of the method: as §1
Mus musculus [9] = assay: Edema ratio expressed as weight of edematous leg to 100/weight of normal leg in mice upon injection of 300 uM compound pre-incubated with 1 ug phospholipase A2 of Echis carinatus at 37 C for 1 h into the mice foot pads; assay type: functional; summary of the method: as §1
Mus musculus [10] = assay: Edema ratio expressed as weight of edematous leg to 100/weight of normal leg in mice upon injection of 300 uM compound preincubated with 1 ug phospholipase A2 of Synovial fluid at 37 C for 1 hr into the mice foot pads; assay type: functional; summary of the method: as §1
Protobothrops elegans [11] = assay: Percent inhibition of hyaluronidase from Trimeresurus elegans venom; NI = No inhibition
Naja naja [12] = assay: Percent inhibition of hyaluronidase from Naja naja naja venom; NI = No inhibition
Daboia russelii russelii [13] = assay: Percent inhibition of hyaluronidase from Vipera russelli russelli venom; NI = No inhibition

Sequence of Acidic phospholipase A2 EC-I (Q7T3S7 17-136 limits assumed): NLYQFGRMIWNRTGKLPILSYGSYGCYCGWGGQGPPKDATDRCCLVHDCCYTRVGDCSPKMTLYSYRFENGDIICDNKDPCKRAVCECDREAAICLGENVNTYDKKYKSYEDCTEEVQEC

Compound | inhibition (Naja naja [1]) [%] | IC50 [2] [µM] | inhibition (Naja melanoleuca) | Ratio (Mus musculus [3]) | IC50 [4] [µM] | inhibition (Protobothrops elegans [5]) [%] | IC50 (Basic phospholipase A2 1) [µM] | IC50 [6] [µM] | inhibition (Daboia russelii russelii [7]) [%] | Ratio (Mus musculus [8]) | Ratio (Mus musculus [9]) | Ratio (Mus musculus [10]) | inhibition (Protobothrops elegans [11]) | inhibition (Naja naja [12]) | inhibition (Daboia russelii russelii [13])
Cc1ccc(C(=O)Oc2ccc(C)cc2C(=O)c2ccc(C)cc2)cc1 | 69.3 | 108 | inactive | 103 | 96 | 76.8 | 57 | 123 | 46 |  |  |  |  |  | 
C[C@H]1[C@H](C)CC[C@]2(C(=O)O)CC[C@]3(C)C(=CC[C@@H]4[C@@]5(C)CC[C@H](O)C(C)(C)[C@@H]5CC[C@]43C)[C@H]12 [URSOLIC ACID] |  |  |  |  | 2.3 |  | 2.9 |  |  |  |  |  |  |  | 
O=C(Oc1ccc(Cl)cc1C(=O)c1cccc(Cl)c1Cl)c1ccccc1 | 85.3 | 46 |  | 104 | 40 | 76.8 | 53 | 32 | 71.6 | 105 | 103 | 102 |  |  | 
Cc1ccc(OC(=O)c2ccccc2)c(C(=O)c2ccccc2)c1 | 13.9 | 69 | inactive |  | 94 |  | 60 | 46 | 28.2 | 105 |  | 109 | inactive |  | 
Cc1ccc(OC(=O)c2cccc(Cl)c2)c(C(=O)c2cccc(Cl)c2)c1 | 89.3 | 2.5 |  | 101 | 2.3 | 92.5 | 2.9 | 2.5 | 87.8 | 102 | 101 | 101 |  |  | 
Cc1cc(C(=O)c2cccc(Cl)c2Cl)ccc1OC(=O)c1ccccc1 |  | 89 |  |  | 112 | 33.1 | 132 | 156 | 26.2 |  |  |  |  | inactive | 
Cc1ccc(OC(=O)c2ccccc2C)c(C(=O)c2ccccc2C)c1 | 58.7 | 139 |  | 102 | 105 | 42.4 | 98 | 86 |  |  |  | 106 |  |  | inactive
Cc1ccc(C(=O)Oc2ccc(C(=O)c3ccccc3C)cc2C)cc1 | 42.4 | 75 |  |  | 87 | 48.9 | 73 | 56 | 36.9 |  |  | 101 |  |  | 

Reference: ChEMBL document CHEMBL1142819, “Synthesis of benzoyl phenyl benzoates as effective inhibitors for phospholipase A2 and hyaluronidase enzymes” (Bioorg Med Chem Lett, 2005)
